Test results as given in ChEMBL document CHEMBL1938355, “Antimycobacterial activities of 5-alkyl (or halo)-3'-substituted pyrimidine nucleoside analogs” (Bioorg Med Chem Lett, 2012).
Converted amounts (≈) assume the structure as drawn. The source made the active and inactive calls. No cut-off for these calls is given here.

What was measured:
[1] = tested on: Mycobacterium tuberculosis; assay: Antimycobacterial activity against Mycobacterium tuberculosis H37Ra assessed as growth inhibition at 0.5 to 1 ug/ml by microplate alamar blue assay; type: functional
In short: (§1)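 Strains obtained from ATCC. Tested by microplate alamar blue assay. Compounds made up as 10 mg/mL DMSO stocks, then serially diluted in 7H9GC medium. Final test concentrations were 100, 50, 25, 10, 5, 1 and 0.5, each in triplicate. Experiments were run twice, and mean percent growth inhibition is reported.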

[2] = tested on: Mycobacterium avium; assay: Antimycobacterial activity against Mycobacterium avium ATCC 25291 assessed as growth inhibition at 2 ug/ml by microplate alamar blue assay; type: functional, Mycobacterium avium subsp. avium ATCC 25291; settings: read-out: GI
[3] = tested on: Mycobacterium tuberculosis; assay: Antimycobacterial activity against Mycobacterium tuberculosis H37Ra assessed as growth inhibition at 10 ug/ml by microplate alamar blue assay; type: functional; settings: read-out: GI; in short: as §1
[4] = tested on: Mycobacterium tuberculosis; assay: Antimycobacterial activity against Mycobacterium tuberculosis H37Ra by microplate alamar blue assay; type: functional
[5] = tested on: Mycobacterium tuberculosis; assay: Antimycobacterial activity against Mycobacterium tuberculosis H37Ra assessed as growth inhibition at 50 ug/ml by microplate alamar blue assay; type: functional; settings: read-out: GI; in short: as §1
[6] = tested on: Mycobacterium tuberculosis; assay: Antimycobacterial activity against Mycobacterium tuberculosis H37Ra assessed as growth inhibition at 5 ug/ml by microplate alamar blue assay; type: functional; settings: read-out: GI; in short: as §1
[7] = tested on: Mycobacterium avium; assay: Antimycobacterial activity against Mycobacterium avium ATCC 25291 assessed as growth inhibition at 10 ug/ml by microplate alamar blue assay; type: functional, Mycobacterium avium subsp. avium ATCC 25291; settings: read-out: GI; in short: as §1
[8] = tested on: Mycobacterium avium; assay: Antimycobacterial activity against Mycobacterium avium ATCC 25291 assessed as growth inhibition at 50 ug/ml by microplate alamar blue assay; type: functional, Mycobacterium avium subsp. avium ATCC 25291; settings: read-out: GI; in short: as §1
[9] = tested on: Mycobacterium avium; assay: Antimycobacterial activity against Mycobacterium avium ATCC 25291 assessed as growth inhibition at 100 ug/ml by microplate alamar blue assay; type: functional, Mycobacterium avium subsp. avium ATCC 25291; settings: read-out: GI; in short: as §1
[10] = tested on: Mycobacterium tuberculosis; assay: Antimycobacterial activity against Mycobacterium tuberculosis H37Ra assessed as growth inhibition at 15 to 20 ug/ml by microplate alamar blue assay; type: functional
[11] = Cytotoxicity against human HuH7 cells by [3H]thymidine incorporation assay; type: cell-based, Huh-7
[12] = tested on: Huh-7; assay: Cytotoxicity against human HuH7 cells up to 100 ug/ml by XTT assay; type: cell-based
[13] = tested on: Huh-7; assay: Cytotoxicity against human HuH7 cells up to 100 ug/ml by [3H]thymidine incorporation assay; type: cell-based
[14] = tested on: Mycobacterium tuberculosis; assay: Antimycobacterial activity against Mycobacterium tuberculosis H37Ra assessed as growth inhibition at 0.5 to 100 ug/ml by microplate alamar blue assay; type: functional, organism-based; in short: as §1
[15] = tested on: Mycobacterium avium; assay: Antimycobacterial activity against Mycobacterium avium ATCC 25291 assessed as growth inhibition at 0.5 to 100 ug/ml by microplate alamar blue assay; type: functional; settings: Mycobacterium avium subsp. avium ATCC 25291
In short: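 M. avium ATCC 25291 (ATCC stock) in 7H9GC medium, microplate alamar blue read-out. Compounds dissolved in DMSO at 10 mg/mL (stock), diluted in medium to final 100, 50, 25, 10, 5, 1 and 0.5 µg/mL, each in triplicate. Two independent experiments; mean percent growth inhibition reported, SD within 10% of mean.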

[16] = Cytotoxicity against human HuH7 cells by XTT assay; type: cell-based, Huh-7
[17] = tested on: Mycobacterium tuberculosis; assay: Antimycobacterial activity against Mycobacterium tuberculosis H37Ra assessed as growth inhibition at 100 ug/ml by microplate alamar blue assay; type: functional; settings: read-out: GI; in short: as §1
[18] = tested on: Mycobacterium avium; assay: Antimycobacterial activity against Mycobacterium avium ATCC 25291 by microplate alamar blue assay; type: functional, Mycobacterium avium subsp. avium ATCC 25291

In the case of CO[C@H]1/C=C/O[C@@]2(C)Oc3c(C)c(O)c4c(O)c(c(/C=N/N5CCN(C)CC5)c(O)c4c3C2=O)NC(=O)/C(C)=C\C=C\[C@H](C)[C@H](O)[C@@H](C)[C@@H](O)[C@@H](C)[C@H](OC(C)=O)[C@@H]1C [RIFAMPIN], the “growth inhibition (GI)” value [1] is reported as 100% and the inhibition of growth at 2 µg/mL [2] is reported as 90%.
N[C@@H]1CONC1=O [CYCLOSERINE] showed an inhibition of growth at 10 µg/mL [3] of 60%, an MIC50 [4] of 5 µg/mL (≈ 49 µM) and an inhibition of growth at 50 µg/mL [5] of 100%. The inhibition of growth at 5 µg/mL [6] was 50%, the inhibition of growth at 10 µg/mL [7] was 15% and the inhibition of growth at 50 µg/mL [8] was 100%. The inhibition of growth at 100 µg/mL [9] was 100% and the “growth inhibition (GI)” value [10] was 80%.
For CCc1cn([C@H]2C[C@H](F)[C@@H](CO)O2)c(=O)[nH]c1=O, the CC50 [11] was greater than 100 µg/mL, the Activity [12] was “Non-toxic” and the Activity [13] was “Non-toxic”. The “growth inhibition (GI)” value [14] was “inactive”, the “growth inhibition (GI)” value [15] was “inactive” and the CC50 [16] was greater than 100 µg/mL.
For CCc1cn([C@H]2C[C@@H](O)[C@@H](CO)O2)c(=O)[nH]c1=O, the CC50 [11] was greater than 100 µg/mL, the Activity [12] was “Non-toxic” and the Activity [13] was “Non-toxic”. For the same compound, the “growth inhibition (GI)” value [14] was “inactive”, the “growth inhibition (GI)” value [15] was “inactive” and the CC50 [16] was greater than 100 µg/mL.
In the case of CCc1cn([C@H]2CC[C@@H](CO)O2)c(=O)[nH]c1=O, the CC50 [11] is reported as greater than 100 µg/mL, the Activity [12] is reported as “Non-toxic” and the Activity [13] is reported as “Non-toxic”. The “growth inhibition (GI)” value [14] was “inactive”, the “growth inhibition (GI)” value [15] was “inactive” and the CC50 [16] was greater than 100 µg/mL.
In the case of CCc1cn([C@H]2C[C@H](I)[C@@H](CO)O2)c(=O)[nH]c1=O, the CC50 [11] is reported as greater than 100 µg/mL, the Activity [12] is reported as “Non-toxic” and the Activity [13] is reported as “Non-toxic”. For the same compound, the “growth inhibition (GI)” value [14] was “inactive”, the “growth inhibition (GI)” value [15] was “inactive” and the CC50 [16] was greater than 100 µg/mL.
With Cc1cn([C@H]2C[C@H](N)[C@@H](CO)O2)c(=O)[nH]c1=O [3-AMINO- 3-DEOXYTHYMIDINE] the CC50 [11] was greater than 100 µg/mL, the Activity [12] was “Non-toxic” and the Activity [13] was “Non-toxic”. For the same compound, the “growth inhibition (GI)” value [14] was “inactive”, the “growth inhibition (GI)” value [15] was “inactive” and the CC50 [16] was greater than 100 µg/mL.
In the case of O=c1[nH]c(=O)n([C@H]2C[C@H](F)[C@@H](CO)O2)cc1C(F)(F)F, the CC50 [11] is reported as greater than 100 µg/mL, the Activity [12] is reported as “Non-toxic” and the Activity [13] is reported as “Non-toxic”. The “growth inhibition (GI)” value [14] was “inactive”, the inhibition of growth at 100 µg/mL [9] was 25% and the CC50 [16] was greater than 100 µg/mL.
With [N-]=[N+]=N[C@H]1C[C@H](n2cc(F)c(=O)[nH]c2=O)O[C@@H]1CO the CC50 [11] was greater than 100 µg/mL, the Activity [12] was “Non-toxic” and the Activity [13] was “Non-toxic”. For the same compound, the “growth inhibition (GI)” value [14] was “inactive”, the “growth inhibition (GI)” value [15] was “inactive” and the CC50 [16] was greater than 100 µg/mL.
With [N-]=[N+]=N[C@H]1C[C@H](n2cc(Cl)c(=O)[nH]c2=O)O[C@@H]1CO the CC50 [11] was greater than 100 µg/mL, the Activity [12] was “Non-toxic” and the Activity [13] was “Non-toxic”. The inhibition of growth at 100 µg/mL [17] was 50%, the “growth inhibition (GI)” value [15] was “inactive” and the CC50 [16] was greater than 100 µg/mL.
With [N-]=[N+]=N[C@H]1C[C@H](n2cc(Br)c(=O)[nH]c2=O)O[C@@H]1CO the CC50 [11] was greater than 100 µg/mL, the Activity [12] was “Non-toxic” and the Activity [13] was “Non-toxic”. The inhibition of growth at 100 µg/mL [17] was 30%, the “growth inhibition (GI)” value [15] was “inactive” and the CC50 [16] was greater than 100 µg/mL.
Compound CCc1cn([C@H]2C[C@H](N=[N+]=[N-])[C@@H](CO)O2)c(=O)[nH]c1=O has an inhibition of growth at 10 µg/mL [3] of 50%, a CC50 [11] greater than 100 µg/mL and an MIC50 [4] of 10 µg/mL (≈ 35.6 µM). For the same compound, the Activity [12] was “Non-toxic”, the inhibition of growth at 50 µg/mL [5] was 60% and the Activity [13] was “Non-toxic”. It also gave an inhibition of growth at 100 µg/mL [17] of 60%, an inhibition of growth at 10 µg/mL [7] of 50% and an inhibition of growth at 50 µg/mL [8] of 60%. The inhibition of growth at 100 µg/mL [9] was 100%, the MIC50 [18] was 10 µg/mL (≈ 35.6 µM) and the CC50 [16] was greater than 100 µg/mL.
Compound CC[C@H]1OC(=O)[C@H](C)[C@@H](O[C@H]2C[C@@](C)(OC)[C@@H](O)[C@H](C)O2)[C@H](C)[C@@H](O[C@@H]2O[C@H](C)C[C@H](N(C)C)[C@H]2O)[C@](C)(OC)C[C@@H](C)C(=O)[C@H](C)[C@@H](O)[C@]1(C)O [CLARITHROMYCIN] has an inhibition of growth at 2 µg/mL [2] of 100%.
